Reference: publication PMC9661475 (Journal of Medicinal Chemistry, 2022)

Legend:
EV-D68 [1] = experiment: Plaque formation assay in RD cells; format: cell-based, Enterovirus D68; settings: concentration of 1 μM
How it was run: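 RD cells grown overnight received serially diluted virus stock plus test compound for 1.5 h. The supernatant was then removed and replaced with a 2× DMEM overlay containing 2% low-melting agarose.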

EV-D68 VP1 expression [2] = experiment: Immunofluorescence assay of viral VP1 in RD cells; format: cell-based, Enterovirus D68; settings: EV-D68-infected RD cells, MOI 1, 12 h
How it was run: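 RD cells were infected with EV-D68 at MOI 1 in the presence of test compound for 12 h. They were then fixed with 4% formaldehyde for 30 min, permeabilized with 0.1% Triton X-100 for 30 min and blocked with 5% bovine serum. Staining used rabbit anti-VP1 with an Alexa-546 secondary and 1 μM Hoechst33342 for nuclei, followed by fluorescence microscopy imaging.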

EV-D68 VP1 expression [3] = experiment: Western blot assay of viral VP1 in RD cells; format: cell-based, Enterovirus D68; settings: EV-D68-infected RD cells, MOI 0.01, 12 hpi
How it was run: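 RD cells (8.0 × 10^4 per well) were seeded and infected after 24 h with EV-D68 at MOI 0.01, with gradient-diluted test compound or DMSO, for 1.5 h. Cells were lysed in RIPA at 12 hpi. Equal protein was run on 10% SDS-PAGE, transferred to PVDF and blocked with 5% skim milk. Blots were probed with anti-EV-D68 and tubulin antibodies, then HRP secondaries, with ECL detection.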

[4] = tested on: EV-D68 strain STL-2014-12; experiment: CPE reduction assay, EV-D68 STL-2014-12 in RD cells; format: cell-based, Enterovirus D68; settings: for EC50: Enterovirus D, EVD68, RD, CPE assay, anti-EV-D68 activity; for anti-EV-D68 activity: running text on series 1 SAR
[5] = Liver microsome stability assay, dog; format: in vitro ADME; settings: beagle, liver microsomes
How it was run: (§1)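 Test compound (1 μM final) was incubated at 37 °C with rat, beagle dog or human liver microsomes (0.5 mg/mL protein) and 1 mM NADPH, with a parallel no-NADPH control. Aliquots were quenched at 0, 5, 15, 30 and 60 min in solution containing internal standard, centrifuged at 4 °C and analysed by LC-MS/MS. t1/2 and intrinsic clearance were derived from compound depletion.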

[6] = Liver microsome stability assay, rat; format: in vitro ADME; settings: liver microsomes
How it was run: as §1

[7] = Pharmacokinetic study in SD rats; format: in vivo; settings: male, rat, plasma, iv, 1 mg/kg
How it was run: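 Male SD rats (6–9 or 6–8 weeks old, depending on compound; n = 3) received a single iv dose of 1 mg/kg. The vehicle was 5% DMSO/5% Solutol HS-15/90% water or 5% DMSO/95% HP-β-CD in water. Jugular blood was taken into heparin at 0.083, 0.25, 0.5, 1, 2, 4, 6 and 24 h. Plasma, obtained by centrifugation at about 4 °C, was assayed by LC-MS/MS.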

EV-D68 virions [8] = experiment: Thermoprotection assay; set-up: species or system Enterovirus D68; settings: 12.5 μM, heated 2 min, TCID50
How it was run: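 Virus (2 × 10^6 PFU/ml) was preincubated with test compound (12.5 μM) or DMSO for 30 min at 33 °C. It was then heated for 2 min at 37–59 °C and rapidly cooled to 4 °C. Residual titre was measured by TCID50 on RD cells: 10-fold virus dilutions, CPE scored after 72 h, Reed–Muench calculation.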

[9] = Liver microsome stability assay, human; format: in vitro ADME; settings: liver microsomes
How it was run: as §1

EV-D68 [10] = experiment: Time of drug addition assay; format: cell-based, Enterovirus D68; settings: 2 μM, RD cells, 0.01 MOI, viral load by qRT-PCR
various EV-D68 strains = experiment: CPE assay, various EV-D68 strains; format: cell-based; settings: Enterovirus D, EVD68
How it was run: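 RD cells (DMEM, 10% FBS, 37 °C, 5% CO2) were seeded at 1.5 × 10^4/well and grown for 24 h. They were infected with 100 TCID50 of strain STL-2014-12, US/KY/14-18953, US/MO/14-18947 or Fermon, plus test compound in 3-fold dilutions (0.01–200 μM) or DMSO, for 72 h at 37 °C. ATP was read by CellTiter-Glo luminescence and normalised to uninfected and infected controls. EC50 is the concentration giving a 50% ATP increase.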

EV-D68 virions [11] = experiment: Particle stability thermal release assay; set-up: species or system Enterovirus D68; settings: 10 μg/mL, 1.5 μg purified EV-D68, SYTO9
How it was run: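 Test compound (10 μg/mL) or DMSO was mixed with 1.5 μg EV-D68 and SYTO9 nucleic-acid dye, at 5% DMSO. The mixture was held at 33 °C for 15 min, then ramped from 25 to 99 °C. Fluorescence was recorded in triplicate at 1 °C steps, and melting temperature was taken from the negative first-derivative curve.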

Structure (SMILES): Cl.Nc1ccc(-c2ccc3ncc(-c4noc(C(F)(F)F)n4)cc3c2)cc1 [19·HCl, 4-(3-(5-(Trifluoromethyl)-1,2,4-oxadiazol-3-yl)quinolin-6-yl)aniline Hydrochloride]
- replication of EV-D68 virus particles (plaque formation) (EV-D68 [1]): significantly inhibited the replication of EV-D68 virus particles
- expression level of viral VP1 (EV-D68 VP1 expression [2]): significantly inhibited the expression level of viral VP1 in a dose-dependent manner
- expression level of viral VP1 (EV-D68 VP1 expression [3]): significantly inhibited the expression level of viral VP1 in a dose-dependent manner

Structure (SMILES): CCCc1ccc(-c2ccc3ncc(C(=O)OCC)cc3c2)cc1 [Compound 10, Ethyl 6-(4-Propylphenyl)quinoline-3-carboxylate]
- EC50 [4]: > 10 µM

Structure (SMILES): CCOC(=O)c1cnc2ccc(-c3cccc(N)c3)cc2c1 [Compound 11, Ethyl 6-(3-Aminophenyl)quinoline-3-carboxylate]
- EC50 [4]: > 10 µM

Structure (SMILES): CCOC(=O)c1cnc2ccc(-c3cn[nH]c3)cc2c1 [Compound 17, Ethyl 6-(1H-Pyrazol-4-yl)quinoline-3-carboxylate]
- anti-EV-D68 activity [4]: complete loss of activity

Structure (SMILES): CCOC(=O)c1cnc2ccc(-c3ccc(C(N)=O)cc3)cc2c1 [Compound 18, Ethyl 6-(4-Carbamoylphenyl)quinoline-3-carboxylate]
- anti-EV-D68 activity [4]: inactivation

Structure (SMILES): Nc1ccc(-c2ccc3ncc(-c4noc(C(F)(F)F)n4)cc3c2)cc1 [Compound 19, 4-(3-(5-(Trifluoromethyl)-1,2,4-oxadiazol-3-yl)quinolin-6-yl)aniline]
- CLint scaled at 1 h, 1 µM [5]: 116 mL/min/kg
- CLint scaled at 1 h, 1 µM [6]: 61.2 mL/min/kg
- clearance at 24 h [7]: 64 ± 13.1 mL/min/kg
- thermal inactivation of virus at 55 °C (EV-D68 virions [8]): significantly reduce the thermal inactivation
- virus activity at 57 °C (EV-D68 virions [8]): maintained certain virus activity
- CLint scaled at 1 h, 1 µM [9]: 10.8 mL/min/kg
- antiviral activity, drug added after 1 hpi (phases II and IV) (EV-D68 [10]): antiviral activity disappeared
- antiviral activity, drug added at 0–1 h (phase I) and 0–14 h (phase III) (EV-D68 [10]): significant antiviral activity
- EC50 (various EV-D68 strains): 0.05 to 0.1 µM
- increase in antiviral potency compared to compound 15 ([4]; EC50 ratio, STL-2014-12): ~10 fold

Structure (SMILES): CCc1nc(-c2cnc3ccc(-c4ccc(N)cc4)cc3c2)no1.Cl [Compound 21·HCl, 4-(3-(5-Ethyl-1,2,4-oxadiazol-3-yl)quinolin-6-yl)aniline Hydrochloride]
- replication of EV-D68 virus particles (plaque formation) (EV-D68 [1]): significantly inhibited the replication of EV-D68 virus particles
- clearance at 24 h [7]: 106 ± 10 mL/min/kg
- expression level of viral VP1 (EV-D68 VP1 expression [2]): significantly inhibited the expression level of viral VP1 in a dose-dependent manner
- expression level of viral VP1 (EV-D68 VP1 expression [3]): significantly inhibited the expression level of viral VP1 in a dose-dependent manner

Structure (SMILES): Cc1cc(CCCOc2c(C)cc(-c3noc(C(F)(F)F)n3)cc2C)on1 [Pleconaril, pleconaril, reference compound]
- protection against viral particles (PaSTRy) (EV-D68 virions [11]): almost no protection
- thermal inactivation of virus at 55 °C (EV-D68 virions [8]): significantly reduce the thermal inactivation
- antiviral activity, drug added after 1 hpi (phases II and IV) (EV-D68 [10]): same experimental results
- antiviral activity, drug added at 0–1 h (phase I) and 0–14 h (phase III) (EV-D68 [10]): same experimental results
